Results of several laboratories.
Compare with care: the assays were run in different laboratories.
Cell line: HT-29
Read-out: cell growth or viability

O=C1Nc2ccc(Br)cc2/C1=N/NC(=O)c1cc2ccccc2[nH]1
inhibition (30 µM): 64.5%

COc1ccc(C(=O)/C=C/c2cc3c(cc2Br)OCO3)cc1S(N)(=O)=O
inhibition (SRB; 10 µM): 100%

COc1ccc2c(c1)C(=NNc1nnc(Cc3ccccc3)c3ccccc13)C(=O)N2
inhibition (30 µM): 9.3%

COc1ccc(C(=O)/C=C/c2c(F)cccc2Cl)cc1S(N)(=O)=O
inhibition (SRB; 10 µM): 92%

COc1cccc2c1C(=O)c1c(O)c3c(c(O)c1C2=O)C[C@@](O)(C(=O)CO)C[C@@H]3O[C@H]1C[C@H](N)[C@H](O)[C@H](C)O1
inhibition (SRB; 10 µg/mL; 48 h): 97.1%

Cn1c(=O)c(NN=C2C(=O)Nc3ccc(Cl)cc32)nc2ccccc21
inhibition (30 µM): 16.1%

CN1C(=O)/C(=N\NC(=O)c2cc3ccccc3[nH]2)c2cc(F)ccc21
inhibition (30 µM): 91.3%

COc1ccc(C(=O)/C=C/c2cccnc2)cc1S(N)(=O)=O
inhibition (SRB; 10 µM): 76%

COc1ccc2c(c1)/C(=N/NC(=O)c1cc3ccccc3[nH]1)C(=O)N2
inhibition (30 µM): 36.5%

COc1ccc(C(=O)/C=C/c2ccccc2Br)cc1S(N)(=O)=O
inhibition (SRB; 10 µM): 117%

O=C1Nc2ccccc2C1=NNc1nnc(Cc2ccccc2)c2ccccc12
inhibition (30 µM): 87.6%

O=C1Nc2ccccc2C1=NNc1nnc2n1N=C(c1ccccc1)CS2
inhibition (SRB; 10 µM): 28%

COc1ccc(C(=O)/C=C/c2cccc(Br)c2)cc1S(N)(=O)=O
inhibition (SRB; 10 µM): 156%

O=C1Nc2ccc(F)cc2/C1=N/NC(=O)c1cc2ccccc2[nH]1
inhibition (30 µM): 13.9%

COc1cc2ncnc(NN=C3C(=O)Nc4ccc(F)cc43)c2cc1OC
inhibition (10 µM): 13.2%

CN1C(=O)/C(=N\NC(=O)c2cc3ccccc3[nH]2)c2ccccc21
inhibition (30 µM): 78.5%

COc1ccc(-c2nc(NN=C3C(=O)Nc4ccccc43)c3ccccc3n2)cc1OC
inhibition (30 µM): 38.1%

COc1ccc2c(c1)/C(=N/NC(=O)c1cc3ccccc3[nH]1)C(=O)N2C
inhibition (30 µM): 90.8%

COc1ccccc1/C=C/C(=O)c1ccc(OC)c(S(N)(=O)=O)c1
inhibition (SRB; 10 µM): 81%

COc1ccc2c(c1)C(=NNc1nc3ccccc3n(C)c1=O)C(=O)N2
inhibition (30 µM): 48.5%
